Test results from ChEMBL document CHEMBL1926549, “First chemical feature-based pharmacophore modeling of potent retinoidal retinoic acid metabolism blocking agents (RAMBAs): identification of novel RAMBA scaffolds” (Eur J Med Chem, 2012).

Columns and labels:
[1] = test system: Cricetinae; test: Inhibition of CYP26 in hamster liver microsomes assessed as [11,12-[3H]ATRA metabolism at 100 nM treated 3 mins before [11,12,3H]ATRA addition measured after 30 mins by HPLC analysis; conditions: Microsome
Method in brief: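 Hamster liver microsomes (500 μg/mL stock) were used in 0.1 M phosphate buffer, pH 7.4, with NADPH (20 mM stock), MgCl2 and BSA. Inhibitor at 100 nM in DMSO was preincubated for 3 min at 37 °C. [11,12-3H]-ATRA was then added at 20 μM and incubated 30 min under oxygen at 37 °C. The reaction was stopped with formic acid, extracted with ethyl acetate/methanol/BHA, and radiolabelled polar metabolites were quantified by HPLC.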

[2] = Inhibition of CYP26 in hamster liver microsomes assessed as [11,12-[3H]ATRA metabolism treated 3 mins before [11,12,3H]ATRA addition measured after 30 mins by HPLC analysis; set-up: species or system Cricetinae, Microsome

Compound | inhibition [1] | IC50 [2]
CCOc1cc(/C=N/N2CCN(/N=C/c3ccc(O)c(OCC)c3)CC2)ccc1O | 34.3% | 
CC1=C(/C=C/C(C)=C/C=C/C(C)=C/C(=O)O)C(C)(C)CCC1n1ccnc1 (racemic) |  | 2.33 nM
COC(=O)CCCCCc1ccc(Cc2ccc(CCCCCC(=O)OC)cc2)cc1 | 31.4% | 
CCOC(=O)/C=C(\C)NCCSSCCN/C(C)=C/C(=O)OCC | 54.7% | 
Cc1cc(CC(C)C2CCC(C)C(c3ccc(O)c(C)c3)C2)ccc1O (stereo not given) | 33.8% | 
COC(=O)/C=C(C)/C=C/C=C(C)/C=C/C1=C(C)C(n2ccnc2)CCC1(C)C (racemic) |  | 0.009 nM
CC1=C(/C=C/C(C)=C/C=C/C(C)=C/C(=O)n2ccnc2)C(C)(C)CCC1n1cncn1 (racemic) |  | 0.05 nM
C/C(=N\CCCCCC/N=C(\C)c1cc(O)ccc1O)c1cc(O)ccc1O | 22.2% | 
Nc1nc(Cl)cc(NCCCCCCCCNc2cc(Cl)nc(N)n2)n1 | 18.1% | 
CC1=C(/C=C/C(C)=C/C=C/C(C)=C/C(=O)O)C(C)(C)CCC1n1cncn1 (racemic) |  | 5.84 nM
C/C(=N\Cc1cccc(C/N=C(\C)c2ccccc2O)c1)c1ccccc1O | 38.6% | 
COc1cc(/C=N/CCCC/N=C/c2cc(OC)c(OC)c(OC)c2)cc(OC)c1OC | 27.3% | 
COC(=O)/C=C(C)/C=C/C=C(C)/C=C/C1=C(C)C(n2cncn2)CCC1(C)C (racemic) |  | 2 nM
CC(SCCCCCCCCCCSC(C)C(=O)O)C(=O)O (stereo not given) | 20.5% | 
COC(=O)c1cc(OCC#CC#CCOc2ccc(O)c(C(=O)OC)c2)ccc1O | 17.9% | 
COc1ccc(/C(C)=N/OC(=O)c2cc(OC)c(OC)c(OC)c2)cc1CSc1ccccn1 | 28.5% | 
CNC(=S)N/N=C(\C)CCCCCCCCCCCC/C(C)=N/NC(=S)NC | 21.2% | 
Cc1nc(N)nc(O)c1CCCNc1ccc(CCCCC(=O)CCl)cc1 | 42.8% | 
Nc1nc(Cl)cc(NCCCCCCCCCCNc2cc(Cl)nc(N)n2)n1 | 32.7% | 
CCCCCCC(CCCCCCCCCCC(=O)OC(C)(C)C)OC(C)=O (stereo not given) | 36.2% | 
CCOC(=O)c1cnn(-c2ccc(Cc3ccc(-n4ncc(C(=O)OCC)c4C)cc3)cc2)c1C | 49.8% | 
O=C(Nc1ccc(OCCCCCOc2ccccc2)cc1)C(F)(F)F | 34.8% | 
O=C(Oc1ccc(CC/C=C/CCc2ccc(OC(=O)c3ccccc3)cc2)cc1)c1ccccc1 | 30.4% | 
Cc1nc(N)nc(O)c1CCCNc1ccc(CCCCC2(CCl)OCCO2)cc1 | 29.4% | 
CCOC(=O)CCCCCCCCCCCCCCCCC(=O)OCC | 29.5% | 
